The source made the active and inactive calls. No cut-off for these calls is given here.
What was measured:
Alpha-glucosidase MAL12 [1] = molecular target: T1, Alpha-glucosidase MAL12 (Saccharomyces cerevisiae S288c, UniProt P53341); assay: Inhibition of Saccharomyces cerevisiae alpha-glucosidase using p-nitrophenyl alpha-D-glucopyranoside as substrate preincubated for 15 mins measured up to 30 mins by spectrophotometry
How it was run: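 Yeast enzyme 0.2 U/mL held with graded inhibitor levels for 15 min at 37 °C in 0.1 M phosphate buffer pH 6.8, DMSO 7% final; p-nitrophenyl α-D-glucopyranoside 0.7 mM final added, A400 followed up to 30 min. DMSO-only control; % inhibition = 100 − (OD test/OD control) × 100.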

3T3 = assay: Cytotoxicity against […] 3T3 cells by MTT assay; assay type: cell-based; conditions: Mus musculus, NIH3T3
How it was run: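 […] fibroblast 3T3 cells (2×10^5 cells/mL) grown overnight at 37 °C under CO2, then given serial dilutions (100–12.5 µg/mL) in DMEM with 5% FBS and penicillin/streptomycin. MTT (2 mg/mL in PBS) added for 4 h. Formazan dissolved in DMSO and read at 540 nm; viability taken as the OD ratio.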

[2] = molecular target: Carbonic anhydrase 2 (Bos taurus) (UniProt P00921); assay: Inhibition of purified bovine erythrocyte carbonic anhydrase 2 using 4-PNA as substrate preincubated for 15 mins by spectrophotometry
Sequence of Carbonic anhydrase 2 (Bos taurus) (P00921 2-260 limits assumed): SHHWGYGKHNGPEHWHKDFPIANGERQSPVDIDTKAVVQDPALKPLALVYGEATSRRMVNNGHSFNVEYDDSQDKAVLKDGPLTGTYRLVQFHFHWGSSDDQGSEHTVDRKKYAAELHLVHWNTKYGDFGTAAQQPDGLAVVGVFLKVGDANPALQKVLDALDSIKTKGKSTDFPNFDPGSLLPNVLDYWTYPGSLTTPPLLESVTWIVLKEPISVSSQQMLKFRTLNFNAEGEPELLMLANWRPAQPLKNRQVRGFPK
How it was run: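 Bovine erythrocyte CA-II (0.1 mg/mL stock) in 20 mM HEPES-Tris pH 7.4, DMSO 10% final, preincubated with compound for 15 min. Reaction started with 0.7 mM 4-nitrophenyl acetate (in ethanol). 4-Nitrophenol read at 400 nm each minute for 30 min. Triplicates at several concentrations.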

Serpentes = assay: Inhibition of snake venom phosphodiesterase-1 using bis-(p-nitropheny1) phosphate as substrate preincubated for 30 mins by spectrophotometry
How it was run: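 Snake venom enzyme, 0.000742 U/well final, in 33 mM Tris–HCl pH 8.8 with 30 mM Mg-acetate. Pre-incubated 30 min with test samples. Substrate bis-(p-nitrophenyl) phosphate at 0.33 mM. Rate of p-nitrophenol release (change in OD/min) followed at 410 nm, 37 °C, in microplate format. Cysteine and EDTA used as positive controls. Run in triplicate.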

[3] = molecular target: T2, Beta-glucuronidase (Homo sapiens) (UniProt P08236); assay: Inhibition of beta-glucuronidase (unknown origin) using p-nitrophenyl-beta-D-glucuronide as substrate preincubated for 30 mins by spectrophotometry
T2 sequence (whole entry): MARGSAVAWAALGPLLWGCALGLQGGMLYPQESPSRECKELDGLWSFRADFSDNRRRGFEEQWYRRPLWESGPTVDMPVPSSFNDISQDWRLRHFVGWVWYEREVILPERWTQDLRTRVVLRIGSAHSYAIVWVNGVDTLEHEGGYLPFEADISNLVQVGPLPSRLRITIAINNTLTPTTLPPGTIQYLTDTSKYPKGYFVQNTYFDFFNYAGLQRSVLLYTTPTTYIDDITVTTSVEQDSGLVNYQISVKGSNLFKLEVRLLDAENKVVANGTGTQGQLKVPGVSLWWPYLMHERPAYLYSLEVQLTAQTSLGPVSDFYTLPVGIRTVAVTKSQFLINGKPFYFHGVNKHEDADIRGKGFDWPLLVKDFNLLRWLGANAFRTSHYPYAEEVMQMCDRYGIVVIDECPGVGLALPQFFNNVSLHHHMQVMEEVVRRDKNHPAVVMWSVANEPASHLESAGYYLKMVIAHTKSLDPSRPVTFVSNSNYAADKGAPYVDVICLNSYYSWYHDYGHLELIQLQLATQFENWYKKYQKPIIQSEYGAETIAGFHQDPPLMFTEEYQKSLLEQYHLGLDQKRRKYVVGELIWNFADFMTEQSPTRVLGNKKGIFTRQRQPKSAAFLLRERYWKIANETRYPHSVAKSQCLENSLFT
How it was run: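 Enzyme (1 U) in 0.1 M acetate buffer held with compound (DMSO 2% final) at 37 °C for 30 min. Then 0.4 mM p-nitrophenyl-β-D-glucuronide added and p-nitrophenol read at 405 nm. Run in triplicate.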

Alpha-glucosidase MAL12 [4] = molecular target: T1, Alpha-glucosidase MAL12; assay: Competitive inhibition of Saccharomyces cerevisiae alpha-glucosidase using p-nitrophenyl alpha-D-glucopyranoside as substrate preincubated for 15 mins by Lineweaver-Burk plot method
[5] = molecular target: Oligo-1,6-glucosidase IMA1 (Saccharomyces cerevisiae S288c) (UniProt P53051); assay: Ratio of acarbose IC50 to compound IC50 for Saccharomyces cerevisiae alpha-glucosidase using p-nitrophenyl alpha-D-glucopyranoside as substrate preincubated for 15 mins measured up to 30 mins by spectrophotometry
Sequence of Oligo-1,6-glucosidase IMA1 (Saccharomyces cerevisiae S288c) (P53051 whole entry): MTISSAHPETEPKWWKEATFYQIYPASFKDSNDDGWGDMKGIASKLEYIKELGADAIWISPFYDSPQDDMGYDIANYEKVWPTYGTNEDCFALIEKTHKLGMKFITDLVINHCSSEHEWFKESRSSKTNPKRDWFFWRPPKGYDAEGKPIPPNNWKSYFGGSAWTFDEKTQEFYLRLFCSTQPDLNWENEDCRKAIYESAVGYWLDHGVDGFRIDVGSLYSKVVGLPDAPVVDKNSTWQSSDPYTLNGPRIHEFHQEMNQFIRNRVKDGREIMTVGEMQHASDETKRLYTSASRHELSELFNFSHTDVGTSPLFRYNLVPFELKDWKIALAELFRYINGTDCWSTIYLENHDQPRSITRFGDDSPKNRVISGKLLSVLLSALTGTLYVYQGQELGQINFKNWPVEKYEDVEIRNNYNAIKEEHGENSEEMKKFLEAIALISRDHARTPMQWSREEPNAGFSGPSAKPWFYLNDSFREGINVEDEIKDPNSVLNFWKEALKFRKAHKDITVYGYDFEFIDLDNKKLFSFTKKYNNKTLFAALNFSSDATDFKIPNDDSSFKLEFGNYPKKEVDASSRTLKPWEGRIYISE

Alpha-glucosidase MAL12 [6] = molecular target: T1, Alpha-glucosidase MAL12; assay: Non-competitive inhibition of Saccharomyces cerevisiae alpha-glucosidase using p-nitrophenyl alpha-D-glucopyranoside as substrate preincubated for 15 mins by Lineweaver-Burk plot method
How it was run: (§1)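 Kinetics on the yeast enzyme: 1/rate plotted against 1/substrate (Lineweaver-Burk) at several inhibitor levels, e.g. 60, 70 and 80 µM, to see effects on Km and Vmax. Ki taken from a replot of Lineweaver-Burk slopes against inhibitor concentration and checked by Dixon plot (1/rate against inhibitor concentration). Points are the mean of three experiments.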

[7] = molecular target: Oligo-1,6-glucosidase IMA1 (Saccharomyces cerevisiae S288c) (UniProt P53051); assay: Non-competitive inhibition of Saccharomyces cerevisiae alpha-glucosidase using p-nitrophenyl alpha-D-glucopyranoside as substrate preincubated for 15 mins by Dixon plot method; how it was run: as §1

T1 sequence (P53341 whole entry): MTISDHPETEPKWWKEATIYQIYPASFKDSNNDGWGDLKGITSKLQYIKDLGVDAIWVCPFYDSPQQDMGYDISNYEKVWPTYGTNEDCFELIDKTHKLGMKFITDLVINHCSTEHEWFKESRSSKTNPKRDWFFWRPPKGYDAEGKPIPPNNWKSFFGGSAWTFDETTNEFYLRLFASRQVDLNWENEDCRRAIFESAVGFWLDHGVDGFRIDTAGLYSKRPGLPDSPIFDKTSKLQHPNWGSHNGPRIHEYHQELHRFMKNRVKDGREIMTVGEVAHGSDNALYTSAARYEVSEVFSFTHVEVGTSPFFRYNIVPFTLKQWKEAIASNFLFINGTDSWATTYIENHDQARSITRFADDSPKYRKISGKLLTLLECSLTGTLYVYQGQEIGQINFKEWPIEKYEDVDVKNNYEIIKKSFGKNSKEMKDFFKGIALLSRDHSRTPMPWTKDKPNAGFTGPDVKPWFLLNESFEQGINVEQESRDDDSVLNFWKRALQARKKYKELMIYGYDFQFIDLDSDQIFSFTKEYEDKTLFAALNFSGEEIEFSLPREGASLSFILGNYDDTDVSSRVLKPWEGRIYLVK

IC50 (Alpha-glucosidase MAL12 [1]) [µM]	Compound	IC50 (3T3) [µM]	inhibition [2]	inhibition (Serpentes) [%]	inhibition [3]	Ki (Alpha-glucosidase MAL12 [4]) [µM]	Ratio IC50 [5]	Ki (Alpha-glucosidase MAL12 [6]) [µM]	inhibition [7]
122	CCCCC1C(C(=O)OCC)=C(C)NC(C)=C1C(=O)OCC	–	–	–	–	–	–	–	–
112	CCOC(=O)C1=C(C)NC(C)=C(C(=O)OCC)C1CCc1ccccc1	26.7	–	–	–	–	–	–	–
124	CCOC(=O)C1=C(C)NC(C)=C(C(=O)OCC)C1c1ccc(OCC)cc1	> 30	–	–	–	–	–	–	–
118	CCOC(=O)C1=C(C)NC(C)=C(C(=O)OCC)C1c1ccc(C)cc1	> 30	–	–	–	–	–	–	–

Continued, molecule first:

Compound	IC50 (Alpha-glucosidase MAL12 [1]) [µM]	IC50 (3T3) [µM]	inhibition [2]	inhibition (Serpentes) [%]	inhibition [3]	Ki (Alpha-glucosidase MAL12 [4]) [µM]	Ratio IC50 [5]	Ki (Alpha-glucosidase MAL12 [6]) [µM]	inhibition [7]
CCOC(=O)C1=C(C)NC(C)=C(C(=O)OCC)C1c1ccc(O)c(O)c1	274	28.6	–	–	–	–	–	–	–
CCOC(=O)C1=C(C)NC(C)=C(C(=O)OCC)C1c1cccs1	74.3	> 30	inactive	8	inactive	–	–	–	–
CCOC(=O)C1=C(C)NC(C)=C(C(=O)OCC)C1c1ccc([N+](=O)[O-])cc1	51	> 30	9.7%	20.3	14.1%	66	18	–	–
CCOC(=O)C1=C(C)NC(C)=C(C(=O)OCC)C1c1ccccc1F	60.2	> 30	–	–	–	–	–	–	–
CCOC(=O)C1=C(C)NC(C)=C(C(=O)OCC)C1c1ccc(Cl)cc1	72.4	27.9	–	–	–	–	–	–	–
CCOC(=O)C1=C(C)NC(C)=C(C(=O)OCC)C1c1cccc([N+](=O)[O-])c1	35	> 30	11.7%	11.4	22.3%	–	26	25	Active
CCOC(=O)C1=C(C)NC(C)=C(C(=O)OCC)C1c1ccc(SC)cc1	97.4	> 30	–	–	–	–	–	–	–
CCOC(=O)C1=C(C)NC(C)=C(C(=O)OCC)C1c1ccc(OC)cc1	65.1	> 30	inactive	8.1	12.4%	–	–	–	–

— ChEMBL document CHEMBL3407409, “Synthesis of diethyl 4-substituted-2,6-dimethyl-1,4-dihydropyridine-3,5-dicarboxylates as a new series of inhibitors against yeast α-glucosidase” (Eur J Med Chem, 2015)
